Measured values reported in ChEMBL document CHEMBL3044760, “Synthesis and insecticidal activity of heptafluoroisopropyl-containing benzoylphenylurea structures” (2010).
Activity calls are given as the source filed them. The calls are words filed in the database; no cut-off is given here.

Assays:
[1] = system: Mythimna separata; assay: Insecticidal activity against Mythimna separata (Oriental armyworm) second-instar larvae reared on compound pre-treated corn disks assessed as larval mortality at 15.625 mg/L measured 7 days post compound treatment by leaf-dip method; assay type: functional
How it was run: (§1)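 Leaf-dip: corn disks dipped 5 s in test solution, air-dried on filter paper, set on agar in 7 cm Petri dishes, with water-dipped disks as controls. Ten second-instar larvae per disk; dishes sealed with ventilated lids and stored inverted. Mortality scored at 7 days and corrected by Abbott's formula when needed. Diflubenzuron run under the same conditions.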

[2] = system: Mythimna separata; assay: Insecticidal activity against Mythimna separata (Oriental armyworm) second-instar larvae reared on compound pre-treated corn disks assessed as larval mortality at 31.25 mg/L measured 7 days post compound treatment by leaf-dip method; assay type: functional; how it was run: as §1
[3] = system: Mythimna separata; assay: Insecticidal activity against Mythimna separata (Oriental armyworm) second-instar larvae reared on compound pre-treated corn disks assessed as larval mortality at 62.5 mg/L measured 7 days post compound treatment by leaf-dip method; assay type: functional; how it was run: as §1
[4] = system: Mythimna separata; assay: Insecticidal activity against Mythimna separata (Oriental armyworm) second-instar larvae reared on compound pre-treated corn disks assessed as larval mortality at 10 mg/L measured 7 days post compound treatment by leaf-dip method; assay type: functional; how it was run: as §1
[5] = system: Mythimna separata; assay: Insecticidal activity against Mythimna separata (Oriental armyworm) second-instar larvae reared on compound pre-treated corn disks assessed as larval mortality at 50 mg/L measured 7 days post compound treatment by leaf-dip method; assay type: functional; how it was run: as §1
[6] = system: Mythimna separata; assay: Insecticidal activity against Mythimna separata (Oriental armyworm) second-instar larvae reared on compound pre-treated corn disks assessed as larval mortality at 0.125 mg/L measured 7 days post compound treatment by leaf-dip method; assay type: functional; how it was run: as §1
[7] = system: Mythimna separata; assay: Insecticidal activity against Mythimna separata (Oriental armyworm) second-instar larvae reared on compound pre-treated corn disks assessed as larval mortality at 0.25 mg/L measured 7 days post compound treatment by leaf-dip method; assay type: functional; how it was run: as §1
[8] = system: Plutella xylostella; assay: Insecticidal activity against Plutella xylostella (diamondback moth) […] using 5% compound EC formulation at 37.5 g of ai/ha measured after 7 days field trial; assay type: functional
[9] = system: Bemisia tabaci; assay: Insecticidal activity against Bemisia tabaci (sweet potato whitefly) nymphs assessed as effect on larval pupation; assay type: functional, organism-based
[10] = system: Spodoptera littoralis; assay: Insecticidal activity against Spodoptera littoralis worm third-instar larvae grown on compound pre-treated caster bean leaves assessed as larval weight gain at 0.5 mg of ai/L measured 8 days post compound treatment relative to untreated control; assay type: functional
[11] = system: Spodoptera littoralis; assay: Insecticidal activity against Spodoptera littoralis worm third-instar larvae grown on compound pre-treated caster bean leaves assessed as larval weight gain at 0.25 mg of ai/L measured 8 days post compound treatment relative to untreated control; assay type: functional
[12] = system: Spodoptera littoralis; assay: Insecticidal activity against Spodoptera littoralis worm third-instar larvae grown on compound pre-treated caster bean leaves assessed as larval mortality at 0.5 mg of ai/L measured 8 days post compound treatment; assay type: functional
How it was run: (§2)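 Castor bean leaves treated at 0.25 or 0.5 mg ai/L formulation and fed to S. littoralis third instars (11 ± 1 mg) for 4 days, then moved to untreated leaves for 4 more days. Larval mortality scored at day 4 and day 8.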

[13] = system: Spodoptera littoralis; assay: Insecticidal activity against Spodoptera littoralis worm third-instar larvae grown on compound pre-treated caster bean leaves assessed as larval mortality at 0.25 mg of ai/L measured 8 days post compound treatment; assay type: functional; how it was run: as §2
[14] = system: Pieris rapae; assay: Insecticidal activity against imported cabbage worm measured 7 days after application of compound at 2000 diluent 5% EC; assay type: functional, organism-based
[15] = system: Cnaphalocrocis medinalis; assay: Insecticidal activity against rice leaf roller third-instar larvae using 5% compound EC formulation at 25 g of ai/ha measured after 10 days field plot trial; assay type: functional, organism-based
[16] = system: Spodoptera littoralis; assay: Insecticidal activity against Spodoptera littoralis worm third-instar larvae grown on compound pre-treated caster bean leaves assessed as larval mortality at 0.5 mg of ai/L measured 4 days post compound treatment; assay type: functional; how it was run: as §2
[17] = system: Spodoptera littoralis; assay: Insecticidal activity against Spodoptera littoralis worm third-instar larvae grown on compound pre-treated caster bean leaves assessed as larval mortality at 0.25 mg of ai/L measured 4 days post compound treatment; assay type: functional; how it was run: as §2
[18] = system: Mythimna separata; assay: Insecticidal activity against Mythimna separata (Oriental armyworm) second-instar larvae reared on compound pre-treated corn disks assessed as larval mortality at 5 mg/L measured 7 days post compound treatment by leaf-dip method; assay type: functional; how it was run: as §1
[19] = system: Bemisia tabaci; assay: Insecticidal activity against Bemisia tabaci (sweet potato whitefly) nymphs assessed as suppression of larval pupation at 0.3 mg of ai/ha; assay type: functional, organism-based
[20] = system: Spodoptera littoralis; assay: Insecticidal activity against Spodoptera littoralis worm third-instar larvae grown on compound pre-treated caster bean leaves assessed as larval weight gain at 0.5 mg of ai/L as Rimon EC formulation measured 8 days post compound treatment relative to untreated control; assay type: functional
[21] = system: Spodoptera littoralis; assay: Insecticidal activity against Spodoptera littoralis worm third-instar larvae grown on compound pre-treated caster bean leaves assessed as larval mortality at 0.5 mg of ai/L as Rimon EC formulation measured 8 days post compound treatment; assay type: functional; how it was run: as §2
[22] = system: Spodoptera littoralis; assay: Insecticidal activity against Spodoptera littoralis worm third-instar larvae grown on compound pre-treated caster bean leaves assessed as larval mortality at 0.5 mg of ai/L as Rimon EC formulation measured 4 days post compound treatment; assay type: functional; how it was run: as §2
[23] = system: Mythimna separata; assay: Insecticidal activity against Mythimna separata (Oriental armyworm) second-instar larvae reared on compound pre-treated corn disks assessed as larval mortality at 12.5 mg/L measured 7 days post compound treatment by leaf-dip method; assay type: functional; how it was run: as §1

What does the source list for `O=C(NC(=O)c1c(F)cccc1F)Nc1ccc(C(F)(C(F)(F)F)C(F)(F)F)c(Br)c1`?
mortality at 15.625 µg/mL [1]: 46.6%; mortality at 31.25 µg/mL [2]: 100%

With `COc1ccc(NC(=O)NC(=O)c2c(F)cccc2F)c(C(F)(C(F)(F)F)C(F)(F)F)c1` as the compound, how does the mortality at 62.5 µg/mL [3] read?
Its mortality at 62.5 µg/mL is 100%.

And the mortality at 31.25 µg/mL [2]?
The mortality at 31.25 µg/mL was 86.6%.

Which results are given for `Cc1ccc(NC(=O)NC(=O)c2c(F)cccc2F)c(C(F)(C(F)(F)F)C(F)(F)F)c1`?
mortality at 62.5 µg/mL [3]: 100%; mortality at 31.25 µg/mL [2]: 93.3%

Which mortality at 10 µg/mL [4] does the source give for `Cc1cc(C(F)(C(F)(F)F)C(F)(F)F)cc(C)c1NC(=O)NC(=O)c1ccccc1Cl` here?
Its mortality at 10 µg/mL is 69.1%.

And the mortality at 50 µg/mL [5]?
The mortality at 50 µg/mL was 100%.

Which results are given for `Cc1cc(C(F)(C(F)(F)F)C(F)(F)F)cc(C)c1NC(=O)NC(=O)c1c(F)cccc1F`?
mortality at 0.125 µg/mL [6]: 50%; mortality at 0.25 µg/mL [7]: 80%; Activity [8]: >92%; Activity [9]: inactive; Activity [10]: 31%; Activity [11]: 45%; mortality [12]: 78%; mortality [13]: 36%; Activity [14]: Active; Activity [15]: Active; mortality [16]: 18%; mortality [17]: 8%

How did the mortality at 15.625 µg/mL [1] turn out when `Cc1cc(C(F)(C(F)(F)F)C(F)(F)F)ccc1NC(=O)NC(=O)c1c(F)cccc1F` was run?
The mortality at 15.625 µg/mL was 56.6%.

What about the mortality at 31.25 µg/mL [2] of the same compound?
The mortality at 31.25 µg/mL was 100%.

What does the source list for `O=C(NC(=O)c1c(F)cccc1F)Nc1ccc(Br)cc1C(F)(C(F)(F)F)C(F)(F)F`?
mortality at 15.625 µg/mL [1]: 56.6%; mortality at 31.25 µg/mL [2]: 100%

Which results are given for `O=C(NC(=O)c1ccccc1Cl)Nc1ccc(C(F)(C(F)(F)F)C(F)(F)F)cc1`?
mortality at 10 µg/mL [4]: 100%; mortality at 5 µg/mL [18]: 66.9%

For `O=C(NC(=O)c1c(F)cccc1F)Nc1ccc(C(F)(C(F)(F)F)C(F)(F)F)cc1Cl`, which mortality at 15.625 µg/mL [1] is on record?
Its mortality at 15.625 µg/mL is 20%.

And the mortality at 31.25 µg/mL [2]?
Its mortality at 31.25 µg/mL is 100%.

With `O=C(NC(=O)c1c(F)cccc1F)Nc1c(F)cc(C(F)(C(F)(F)F)C(F)(F)F)cc1F` as the compound, how does the mortality at 0.125 µg/mL [6] read?
Its mortality at 0.125 µg/mL is 62.7%.

And the mortality at 0.25 µg/mL [7]?
The mortality at 0.25 µg/mL was 100%.

For `O=C(NC(=O)c1c(F)cccc1F)Nc1ccc(C(F)(C(F)(F)F)C(F)(F)F)c(Cl)c1`, which mortality at 15.625 µg/mL [1] is on record?
The mortality at 15.625 µg/mL was 86.6%.

And the mortality at 31.25 µg/mL [2]?
Its mortality at 31.25 µg/mL is 100%.

Which results are given for `O=C(NC(=O)c1c(F)cccc1F)Nc1ccc(OC(F)(F)C(F)OC(F)(F)F)c(Cl)c1` (stereo unspecified) [NOVALURON]?
Activity [19]: Active; Activity [20]: 44%; mortality [21]: 78%; mortality [22]: 6%

For `O=C(NC(=O)c1c(F)cccc1F)Nc1ccc(Cl)cc1` [DIFLUBENZURON], which mortality at 0.125 µg/mL [6] is on record?
The mortality at 0.125 µg/mL was 69.5%.

What about the mortality at 0.25 µg/mL [7] of the same compound?
The mortality at 0.25 µg/mL was 100%.

What does the source list for `O=C(NC(=O)c1c(F)cccc1F)Nc1ccc(C(F)(C(F)(F)F)C(F)(F)F)cc1F`?
mortality at 0.125 µg/mL [6]: 63.3%; mortality at 0.25 µg/mL [7]: 100%

With `O=C(NC(=O)c1ccccc1)Nc1ccc(C(F)(C(F)(F)F)C(F)(F)F)cc1` as the compound, how does the mortality at 10 µg/mL [4] read?
The mortality at 10 µg/mL was 68.1%.

What about the mortality at 12.5 µg/mL [23] of the same compound?
Its mortality at 12.5 µg/mL is 100%.

And the Activity [9]?
Its Activity is “inactive”.

What about the Activity [10] of the same compound?
Its Activity is 94%.

And the Activity [11]?
The Activity was 69%.

What about the mortality [12] of the same compound?
The mortality was 22%.

And the mortality [13]?
Its mortality is 14%.

And the mortality [16]?
Its mortality is 18%.

And the mortality [17]?
The mortality was 8%.

How did the mortality at 15.625 µg/mL [1] turn out when `O=C(NC(=O)c1c(F)cccc1F)Nc1ccc(C(F)(C(F)(F)F)C(F)(F)F)cc1` was run?
Its mortality at 15.625 µg/mL is 43.3%.

What about the mortality at 31.25 µg/mL [2] of the same compound?
Its mortality at 31.25 µg/mL is 100%.
